≈ marks a conversion by molar mass, not a printed value.
Key:
Assay type in all cases: functional
Metaphire posthuma [1] = assay: Anthelmintic activity against Pheretima posthuma assessed as time taken for complete parasite paralysis at 0.1% w/v
Summary of the method: (§1)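 Earthworms (Pheretima posthuma) exposed to test solutions at 0.1, 0.2 and 0.5% w/v; time in minutes to complete paralysis (worms motionless) recorded. Albendazole as standard. Mean of three determinations ± S.D.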

Pseudomonas aeruginosa [2] = assay: Antimicrobial activity against Pseudomonas aeruginosa at 50 ug/ml by agar plate diffusion technique; details: read-out: IZ
Summary of the method: (§2)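 Agar plate diffusion against E. coli, P. aeruginosa, S. aureus and B. subtilis, with compounds at 25, 50 and 100 µg/mL. Streptomycin as standard.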

[3] = Antioxidant activity assessed as potassium ferricyanide ion reducing power after 20 mins
Summary of the method: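 Oyaizu method. Samples or ascorbic acid in DMF (12.5–100 µg/mL) mixed with 0.2 M phosphate buffer pH 6.6 and 1% potassium ferricyanide, 20 min at 50 °C. 10% TCA added, centrifuged. Supernatant mixed with water and 0.1% FeCl3, read at 700 nm. % = [(Vt/Vc) − 1] × 100. IC50 derived.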

Aspergillus niger [4] = assay: Antimicrobial activity against Aspergillus niger at 25 ug/ml by paper disc method; details: read-out: IZ
Summary of the method: (§3)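 Paper disc method against A. niger and C. albicans, with compounds at 25, 50 and 100 µg/mL. Amphotericin-B as standard.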

Staphylococcus aureus [5] = assay: Antimicrobial activity against Staphylococcus aureus at 100 ug/ml by agar plate diffusion technique; details: read-out: IZ; summary of the method: as §2
Aspergillus niger [6] = assay: Antimicrobial activity against Aspergillus niger at 50 ug/ml by paper disc method; details: read-out: IZ; summary of the method: as §3
[7] = Antioxidant activity assessed as inhibition of lipid peroxidation using egg lecithin liposomes incubated for 1 hr
Summary of the method: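 Egg lecithin (3 mg/mL, phosphate buffer pH 7.4) sonicated 10 min to form liposomes. Sample or ascorbic acid (12.5–100 µg/mL) added. Peroxidation induced with FeCl3 and L-ascorbic acid, 1 h at 37 °C. Stopped with HCl/TCA/TBA/BHA, boiled 15 min, centrifuged, supernatant read at 532 nm. Triplicate. % inhibition vs control. IC50 derived.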

[8] = Antioxidant activity assessed as hydrogen peroxide scavenging activity after 10 mins
Summary of the method: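 H2O2 (20 mM) in PBS pH 7.4. 1 mL of sample or ascorbic acid in methanol (12.5–100 µg/mL) added to 2 mL H2O2 solution. A230 read after 10 min. % inhibition = [1 − (Vt/Vc)] × 100. Triplicate, averaged. IC50 derived from % inhibition across concentrations.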

[9] = Antiinflammatory activity assessed as inhibition of albumin denaturation at 100 ug/ml by UV-visible spectrophotometry
Summary of the method: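 Compounds dissolved in minimal DMF, diluted in PBS pH 7.4 (final DMF <2.5%). 1 mL test solution (100 µg/mL) plus 1 mL 1% albumin in PBS, 15 min at 27 ± 1 °C, then heated 10 min at 60 ± 1 °C. After cooling, turbidity read at 660 nm. % inhibition = [(Vt/Vc) − 1] × 100 against a no-drug control. Triplicate, averaged. Diclofenac standard.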

Bacillus subtilis [10] = assay: Antimicrobial activity against Bacillus subtilis at 25 ug/ml by agar plate diffusion technique; details: read-out: IZ; summary of the method: as §2
Metaphire posthuma [11] = assay: Anthelmintic activity against Pheretima posthuma assessed as time taken for parasite death at 0.1% w/v
Summary of the method: (§4)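 Earthworms (Pheretima posthuma, spelled Perituma posthuma in text) exposed to test compounds at 0.1, 0.2 and 0.5% w/v. Albendazole served as standard, with an untreated control. Paralysis was recorded as the time until worms became motionless, then time to death was recorded, in minutes. Each value is the mean of three determinations with S.D.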

Metaphire posthuma [12] = assay: Anthelmintic activity against Pheretima posthuma assessed as time taken for parasite death at 0.5% w/v; summary of the method: as §4
Staphylococcus aureus [13] = assay: Antimicrobial activity against Staphylococcus aureus at 50 ug/ml by agar plate diffusion technique; details: read-out: IZ; summary of the method: as §2
Escherichia coli [14] = assay: Antimicrobial activity against Escherichia coli at 50 ug/ml by agar plate diffusion technique; details: read-out: IZ; summary of the method: as §2
Candida albicans [15] = assay: Antimicrobial activity against Candida albicans at 25 ug/ml by paper disc method; details: read-out: IZ; summary of the method: as §3
Candida albicans [16] = assay: Antimicrobial activity against Candida albicans at 50 ug/ml by paper disc method; details: read-out: IZ; summary of the method: as §3
Pseudomonas aeruginosa [17] = assay: Antimicrobial activity against Pseudomonas aeruginosa at 25 ug/ml by agar plate diffusion technique; details: read-out: IZ; summary of the method: as §2
Staphylococcus aureus [18] = assay: Antimicrobial activity against Staphylococcus aureus at 25 ug/ml by agar plate diffusion technique; details: read-out: IZ; summary of the method: as §2
Metaphire posthuma [19] = assay: Anthelmintic activity against Pheretima posthuma assessed as time taken for complete parasite paralysis at 0.2% w/v; summary of the method: as §1
Candida albicans [20] = assay: Antimicrobial activity against Candida albicans at 100 ug/ml by paper disc method; details: read-out: IZ; summary of the method: as §3
Bacillus subtilis [21] = assay: Antimicrobial activity against Bacillus subtilis at 100 ug/ml by agar plate diffusion technique; details: read-out: IZ; summary of the method: as §2
Escherichia coli [22] = assay: Antimicrobial activity against Escherichia coli at 100 ug/ml by agar plate diffusion technique; details: read-out: IZ; summary of the method: as §2
Aspergillus niger [23] = assay: Antimicrobial activity against Aspergillus niger at 100 ug/ml by paper disc method; details: read-out: IZ; summary of the method: as §3
[24] = Antioxidant activity assessed as nitric oxide radical scavenging activity after 150 mins
Summary of the method: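 10 mM sodium nitroprusside (4 mL), PBS pH 7.4 (1 mL) and sample or ascorbic acid in DMSO (1 mL, 12.5–100 µg/mL), incubated 150 min at 25 °C. Nitrite detected with sulphanilic acid (5 min) then naphthylethylenediamine (30 min, diffused light). Read at […]. Triplicate. % inhibition = [1 − (Vt/Vc)] × 100. IC50 derived from it.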

Escherichia coli [25] = assay: Antimicrobial activity against Escherichia coli at 25 ug/ml by agar plate diffusion technique; details: read-out: IZ; summary of the method: as §2
Pseudomonas aeruginosa [26] = assay: Antimicrobial activity against Pseudomonas aeruginosa at 100 ug/ml by agar plate diffusion technique; details: read-out: IZ; summary of the method: as §2
Metaphire posthuma [27] = assay: Anthelmintic activity against Pheretima posthuma assessed as time taken for complete parasite paralysis at 0.5% w/v; summary of the method: as §1
Metaphire posthuma [28] = assay: Anthelmintic activity against Pheretima posthuma assessed as time taken for parasite death at 0.2% w/v; summary of the method: as §4
Bacillus subtilis [29] = assay: Antimicrobial activity against Bacillus subtilis at 50 ug/ml by agar plate diffusion technique; details: read-out: IZ; summary of the method: as §2

Row | Structure (SMILES) | Time (Metaphire posthuma [1]) | zone of inhibition at 50 µg/mL (Pseudomonas aeruginosa [2]) | IC50 [3] | zone of inhibition at 25 µg/mL (Aspergillus niger [4]) | zone of inhibition at 100 µg/mL (Staphylococcus aureus [5]) | zone of inhibition at 50 µg/mL (Aspergillus niger [6]) | IC50 [7] | IC50 [8] | inhibition [9] | zone of inhibition at 25 µg/mL (Bacillus subtilis [10]) | Time (Metaphire posthuma [11]) | Time (Metaphire posthuma [12]) | zone of inhibition at 50 µg/mL (Staphylococcus aureus [13]) | zone of inhibition at 50 µg/mL (Escherichia coli [14]) | zone of inhibition at 25 µg/mL (Candida albicans [15]) | zone of inhibition at 50 µg/mL (Candida albicans [16]) | zone of inhibition at 25 µg/mL (Pseudomonas aeruginosa [17]) | zone of inhibition at 25 µg/mL (Staphylococcus aureus [18]) | Time (Metaphire posthuma [19]) | zone of inhibition at 100 µg/mL (Candida albicans [20]) | other results
1 | CCOC(=O)c1cnn(-c2nc(-c3ccco3)c(C#N)c(=O)n2C)c1N | 47.26 min | 12.1 mm | 91 µg/mL (≈ 257 µM) | 10.1 mm | 17.7 mm | 13.1 mm | 116 µg/mL (≈ 327 µM) | 104 µg/mL (≈ 294 µM) | 42.2% | 12.9 mm | 58.76 min | 54.82 min | 14.1 mm | 14.2 mm | 10.9 mm | 12.3 mm | 9.19 mm | 10.9 mm | 42.22 min | 18 mm | zone of inhibition at 100 µg/mL (Bacillus subtilis [21]): 18.3 mm; zone of inhibition at 100 µg/mL (Escherichia coli [22]): 18 mm; zone of inhibition at 100 µg/mL (Aspergillus niger [23]): 20.4 mm; IC50 [24]: 108 µg/mL (≈ 305 µM); zone of inhibition at 25 µg/mL (Escherichia coli [25]): 13 mm; zone of inhibition at 100 µg/mL (Pseudomonas aeruginosa [26]): 19.9 mm; Time (Metaphire posthuma [27]): 45.98 min; Time (Metaphire posthuma [28]): 55.23 min; zone of inhibition at 50 µg/mL (Bacillus subtilis [29]): 14.1 mm
2 | Cn1c(NN)nc(-c2ccccc2Cl)c(C#N)c1=O | 50.65 min | 12.7 mm | 58 µg/mL (≈ 210 µM) | 11.2 mm | 19.3 mm | 14 mm | 57 µg/mL (≈ 207 µM) | 46 µg/mL (≈ 167 µM) | 53.5% | 11.1 mm | 67.33 min | 60.86 min | 15.9 mm | 10.1 mm | 13.4 mm | 17.9 mm | 8.41 mm | 12.8 mm | 52.38 min | 21.4 mm | zone of inhibition at 100 µg/mL (Bacillus subtilis [21]): 22.7 mm; zone of inhibition at 100 µg/mL (Escherichia coli [22]): 13.1 mm; zone of inhibition at 100 µg/mL (Aspergillus niger [23]): 19.4 mm; IC50 [24]: 62 µg/mL (≈ 225 µM); zone of inhibition at 25 µg/mL (Escherichia coli [25]): 9.26 mm; zone of inhibition at 100 µg/mL (Pseudomonas aeruginosa [26]): 15.4 mm; Time (Metaphire posthuma [27]): 45.38 min; Time (Metaphire posthuma [28]): 66.37 min; zone of inhibition at 50 µg/mL (Bacillus subtilis [29]): 15.1 mm
3 | CCOC(=O)c1cnn(-c2nc(-c3ccccc3F)c(C#N)c(=O)n2C)c1N | 70.67 min | 16.1 mm | 69 µg/mL (≈ 180 µM) | 11.9 mm | 26.7 mm | 14.1 mm | 94 µg/mL (≈ 246 µM) | 86 µg/mL (≈ 225 µM) | 48.9% | 14.8 mm | 88.45 min | 60.77 min | 20.8 mm | 22.3 mm | 12 mm | 15.2 mm | 12.7 mm | 15.8 mm | 68.48 min | 21.2 mm | zone of inhibition at 100 µg/mL (Bacillus subtilis [21]): 28 mm; zone of inhibition at 100 µg/mL (Escherichia coli [22]): 27.5 mm; zone of inhibition at 100 µg/mL (Aspergillus niger [23]): 21.2 mm; IC50 [24]: 87 µg/mL (≈ 228 µM); zone of inhibition at 25 µg/mL (Escherichia coli [25]): 15.1 mm; zone of inhibition at 100 µg/mL (Pseudomonas aeruginosa [26]): 26.2 mm; Time (Metaphire posthuma [27]): 48.38 min; Time (Metaphire posthuma [28]): 80.74 min; zone of inhibition at 50 µg/mL (Bacillus subtilis [29]): 19.3 mm

Reference: ChEMBL document CHEMBL1821590, “Novel dihydropyrimidines and its pyrazole derivatives: synthesis and pharmacological screening” (Eur J Med Chem, 2011)
